Shown are actives, neighbours in structure and some others; about 4.7% of the full set was active somewhere.
ADAM17 inh – inhibits human ADAM17; inhibition, % at 6.95 µM; actives 0.83% (n = 370,000); recombinant ADAM17, EDANS/DABCYL FRET peptide cleavage; P78536; AID 720648;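 active = inhibition above the mean of compounds lying between control limits plus 3 SD, set per campaign, cut at about 8.5% in these data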;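 also: 0% = DMSO-only wells as the low control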
Target sequence (P78536 215-824 limits assumed): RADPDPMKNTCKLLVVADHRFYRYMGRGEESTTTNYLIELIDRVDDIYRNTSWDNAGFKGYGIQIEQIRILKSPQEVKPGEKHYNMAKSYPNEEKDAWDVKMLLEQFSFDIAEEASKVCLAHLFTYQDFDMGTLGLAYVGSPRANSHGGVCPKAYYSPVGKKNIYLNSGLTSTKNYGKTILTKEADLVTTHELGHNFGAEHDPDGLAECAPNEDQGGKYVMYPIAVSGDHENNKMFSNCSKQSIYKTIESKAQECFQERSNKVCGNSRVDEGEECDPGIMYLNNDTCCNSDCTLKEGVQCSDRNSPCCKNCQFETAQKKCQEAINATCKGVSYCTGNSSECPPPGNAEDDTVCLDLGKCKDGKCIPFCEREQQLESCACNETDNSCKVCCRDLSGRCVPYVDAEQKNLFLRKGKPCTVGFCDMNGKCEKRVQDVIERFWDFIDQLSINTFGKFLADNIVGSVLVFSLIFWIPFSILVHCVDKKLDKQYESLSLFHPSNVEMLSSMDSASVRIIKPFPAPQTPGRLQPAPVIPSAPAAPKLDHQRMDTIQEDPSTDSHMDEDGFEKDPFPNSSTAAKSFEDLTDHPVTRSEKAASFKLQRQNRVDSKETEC
MPTP inh – inhibitors of mitochondrial permeability transition pore. isolated mouse mitochondria, Ca2+ swelling absorbance, 30 min. inhibition, % at 10 µM. actives 1.4% (n = 360,000). AID 602449;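 active = inhibition of 50% or more, scaled per plate between neutral and stimulator controls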;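 also: 0% = DMSO wells given calcium and 100% = 1 mM EGTA wells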
SKN-1 inh – inhibitors of C. elegans SKN-1 | C. elegans VP596 Pgst-4::GFP/RFP ratio, acrylamide-induced, 24 h | inhibition, % at 21.8 µM | actives 0.49% (n = 360,000);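 active = interference check ratio from 0.5 to 1.5 plus GFP to RFP signal ratio inhibition reaching or exceeding a fixed threshold, cut at about 30% in these data, passing the limit was not always enough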
GRIN3A LBD mod – NR3A (human) ligand-binding domain modulation; NR3A LBD differential scanning fluorimetry, Tm shift; 0% = protein alone, 100% = glycine-bound protein; Tm shift relative to glycine control, % at 25 µM; actives 2.5% (n = 340,000); AID 1259313;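 active = melting temperature shift of at least 10% of the positive control shift, at one fixed dose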
MT1-MMP act inh – blocks activation of human MT1-MMP; AID 651647; GFP/RFP ratio change, % at 20 µM; HT1080 RFP-PRO-GFP cells, GFP/RFP ratio fluorescence, overnight; percent of plate control window, DMSO zero; actives 0.061% (n = 360,000); P50281;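 active = GFP/RFP ratio change of at least 30% with cell ATP level not reduced by more than half and red fluorescence within 50% of control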
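Read-out: GFP/RFP fluorescence ratio; Test system: RFP-PRO-GFP reporter HT1080 cells; Compound dosing: single-point 20 µM compound, 1% DMSO; Times: overnight compound exposure at 37 °C.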
ADAM10 inh – ADAM10 inhibition, QFRET primary screen; O14672; recombinant ADAM10, EDANS/DABCYL FRET peptide cleavage, 3 h; inhibition, % at 7 µM; actives 0.62% (n = 370,000); AID 720582;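 active = inhibition above a per-campaign cutoff equal to the mean of compounds falling between control-based bounds plus 3 SD, cut at about 20% in these data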;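 also: 0% = DMSO wells while the 100% control is not disclosed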
MPTP counter – mitochondrial membrane potential, counter-screen; actives 78% (n = 5,000); inhibition, % at 10 µM; shares compounds with MPTP inh; isolated mitochondria, Rhodamine 123 fluorescence; AID 624504; in the data active = inhibition above about 22%;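 also: 0% = DMSO vehicle and 100% = positive control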
* = called active by the depositor; i = inactive; · = no result given.

SMILES | ADAM17 inh | MPTP inh | SKN-1 inh | GRIN3A LBD mod | MT1-MMP act inh | ADAM10 inh | MPTP counter
O=C(Nc1ccc(Cl)cc1)N1CCC(c2ccccc2)C1 (configuration not stated) | 4 | 86* | 6 | 3 | 3 | 13 | 91*
COc1ccc(-c2[nH]ncc2-c2ccc3c(c2)OCCO3)c(O)c1 | 5 | 1 | -1 | 0 | -11 | 14 | ·
CCn1c2ccccc2c2cc(/C=N/NC(=O)c3ccccc3C)ccc21 | -10 | 2 | 4 | 0 | -1 | -25 | ·
O=C(COc1ncnc2ccccc12)Nc1cc([N+](=O)[O-])ccc1Cl | -5 | 1 | 0 | 2 | 5 | 15 | ·
N#Cc1c(NC(=S)NC(=O)c2ccccc2)sc2c1CCC2 | -1 | 58* | 10 | 11* | -1 | -3 | 37*
N#Cc1c(NC(=O)CSc2nc(N)cc(=O)[nH]2)sc2c1CCCCCC2 | -3 | 83* | -1 | -6 | 14 | -5 | 59*
CCn1ncc(/C=N\NC(=O)c2ccc3c(c2)c(C)c(C)n3Cc2ccccc2)c1C | -2 | -1 | 9 | -5 | 1 | 1 | ·
COc1ccccc1NC(=S)NNC(=S)Nc1ccc(OC(F)F)cc1 | 3 | 97* | 6 | 32* | 0 | 9 | 81*
O=C(Nc1nnc(-c2ccc(F)cc2)s1)Nc1ccccc1F | -1 | 4 | 5 | 1 | 0 | -1 | ·
O=C(Nc1ccc([N+](=O)[O-])cc1)C(c1ccccc1)c1ccccc1 | 0 | 82* | -20 | · | 7 | 3 | 108*
Cc1ccc(NS(=O)(=O)c2ccc(Cl)c(C(=O)Nc3ccccc3-c3nc4ccccc4[nH]3)c2)cc1C | -13 | 88* | -1 | 34* | -12 | -79 | 58*
O=C(c1[nH]ncc1[N+](=O)[O-])N1CCOCC1 | -1 | 0 | -3 | 1 | -2 | -3 | ·
Cc1nnsc1-c1onc(C)c1C(=O)Nc1cc(Cl)cc(Cl)c1 | 0 | 84* | -5 | 7 | -8 | 4 | 79*
CCOC(=O)N1CCN(CCC(=O)Nc2ccc(C)c(Br)c2)CC1 | -2 | 0 | 0 | -2 | 3 | 7 | ·
Cc1cc(C)n2c3c(c(C#N)c2n1)CCCC3 | -20 | 0 | -4 | -4 | -11 | -67 | ·
C=C1C(=O)CC2=C1[C@](Cc1ccc(F)cc1)(C(=O)OC)N(C(=O)c1ccccc1)C2 | -4 | 0 | 5 | · | 4 | -25 | ·
O=C(CSc1nc2ccccc2c(=O)n1-c1ccccc1)N1CCc2ccccc2C1 | -1 | 84* | -7 | -2 | 1 | 2 | 75*
S=C(NCc1ccccc1)Nc1nccs1 | 1 | 1 | 3 | 0 | -1 | 0 | ·
CCOC(=O)/C(C#N)=C1/C=C(C)NC(c2ccccc2O)=N1 | -4 | 94* | 0 | 14* | 8 | -6 | 89*
CCOC(=O)C1(CCOc2ccccc2)CCN(Cc2cccc(OC)c2)CC1 | 1 | 41 | -1 | -2 | 2 | -1 | ·
O=[N+]([O-])c1ccc(NN=Cc2cc(Br)ccc2O)nc1 | -1 | 75* | 5 | 31* | 6 | -2 | 59*
COc1ccc(CNC(=S)Nc2ccc(F)c(Cl)c2)cc1 | 2 | 96* | 1 | 1 | 2 | 7 | 97*
COc1ccc(NC2CCCN(C(=O)CN3CCOC3=O)C2)cc1 (configuration not stated) | -1 | 0 | -11 | -1 | 3 | -6 | ·
Cc1[nH]n(-c2ccccc2)c(=O)c1C(c1cccc([N+](=O)[O-])c1O)c1c(C)[nH]n(-c2ccccc2)c1=O | 7 | 103* | -12 | 19* | 8 | 17 | 65*
Cc1ccc(C(=O)Nc2cc(C(F)(F)F)ccc2-n2cncn2)o1 | -2 | -2 | 12 | -3 | -4 | -4 | ·
O=C(Cn1c(C(F)(F)F)nc2ccccc21)c1ccc(Br)cc1 | 0 | 0 | -18 | -2 | -5 | 0 | ·

Screening results as filed in PubChem.
